Laboratory results taken from ChEMBL document CHEMBL1938372, “Design and synthesis of conformationally constrained inhibitors of non-nucleoside reverse transcriptase” (J Med Chem, 2011).
Values after ≈ are worked out from the molar mass of the structure shown. Active and inactive are the calls of the source. The rule behind the calls is not given here.

Assays:
[1] = system: Human immunodeficiency virus; assay: Antiviral activity against multidrug-resistant Human immunodeficiency virus assessed as inhibition of viral replication; format: functional, organism-based
Method in brief: (§1)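 Phenosense cell culture assay against a panel of clinically derived RT mutant viruses in the presence of 10% FBS. IC50 is the compound concentration blocking 50% of viral replication. Each value is the average of two determinations.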

[2] = biological target: Human immunodeficiency virus type 1 reverse transcriptase (Human immunodeficiency virus 1, UniProt Q72547, Y181C); assay: Inhibition of Human immunodeficiency virus reverse transcriptase Y181C mutant by SPA assay
Method in brief: (§2)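 Recombinant HIV-1 RT polymerase scintillation proximity assay run with mutant enzyme, reported as Ki (nM). Values are geometric means of at least two determinations, each within 2-fold of the mean; SEM is given where there were ≥3 determinations.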

[3] = Plasma clearance in Beagle dog at 2 mg/kg, po and 0.5 mg/kg, iv; format: ADME, organism-based, Canis lupus familiaris
Method in brief: (§3)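 PK in Sprague-Dawley rats (iv solution in DMSO via an indwelling jugular cannula, or oral suspension in aqueous methylcellulose/Methocel) and beagle dogs (iv and oral given crossover, same vehicles). Plasma levels by LC-MS. F from oral versus iv dose-normalized AUC. Average of at least two animals; rat values within 25% of the mean.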

[4] = Bioavailability in Beagle dog at 2 mg/kg, po and 0.5 mg/kg, iv; format: ADME, organism-based, Canis lupus familiaris; conditions: in vivo; method in brief: as §3
[5] = Half life in Sprague-Dawley rat at 10 mg/kg, po and 2 mg/kg, iv; format: ADME, organism-based; conditions: in vivo; method in brief: as §3
[6] = system: Human immunodeficiency virus; assay: Antiviral activity against Human immunodeficiency virus harboring reverse transcriptase G190S mutant assessed as inhibition of viral replication; format: functional, organism-based; method in brief: as §1
[7] = Solubility of the compound in water at pH 7; format: physicochemical
Method in brief: (§4)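 Water solubility of the solid compound measured at pH 2 and at pH 7.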

[8] = system: Canis familiaris; assay: Dose normalised AUC in Beagle dog at 2 mg/kg, po by LC-MS analysis; format: ADME, organism-based, Canis lupus familiaris; design: dose 2 mg/kg, route oral; conditions: in vivo; method in brief: as §3
[9] = Volume of distribution in Beagle dog at 2 mg/kg, po and 0.5 mg/kg, iv; format: ADME, organism-based, Canis lupus familiaris; conditions: in vivo; method in brief: as §3
[10] = system: Human immunodeficiency virus; assay: Antiviral activity against Human immunodeficiency virus harboring reverse transcriptase K101E/G190A double mutant assessed as inhibition of viral replication; format: functional, organism-based; method in brief: as §1
[11] = Volume of distribution in Sprague-Dawley rat at 10 mg/kg, po and 2 mg/kg, iv; format: ADME, organism-based; conditions: in vivo; method in brief: as §3
[12] = system: MT4; assay: Cytotoxicity against human MT4 cells up to 8.3 uM; format: cell-based
Method in brief: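 MT-4 cells in RPMI 1640 with 10% FBS or 50% NHS, run alongside the antiviral CIC95 assay; cytotoxicity checked up to the assay upper limit of 8.3 μM.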

[13] = system: Human immunodeficiency virus; assay: Antiviral activity against Human immunodeficiency virus harboring reverse transcriptase L100l mutant assessed as inhibition of viral replication; format: functional, organism-based; method in brief: as §1
[14] = system: Human immunodeficiency virus; assay: Antiviral activity against Human immunodeficiency virus harboring reverse transcriptase L100l/K103N/P225P/H triple mutant assessed as inhibition of viral replication; format: functional, organism-based; method in brief: as §1
[15] = system: Human immunodeficiency virus; assay: Antiviral activity against Human immunodeficiency virus harboring reverse transcriptase K101E/Y181C/G190A triple mutant assessed as inhibition of viral replication; format: functional, organism-based; method in brief: as §1
[16] = Solubility of the compound in water at pH 2; format: physicochemical; method in brief: as §4
[17] = system: Human immunodeficiency virus; assay: Antiviral activity against wild type Human immunodeficiency virus assessed as inhibition of viral replication; format: functional, organism-based
[18] = Bioavailability in Sprague-Dawley rat at 10 mg/kg, po and 2 mg/kg, iv; format: ADME, organism-based; conditions: in vivo; method in brief: as §3
[19] = biological target: Human immunodeficiency virus type 1 reverse transcriptase (Human immunodeficiency virus 1, UniProt Q72547, K103N); assay: Inhibition of Human immunodeficiency virus reverse transcriptase K103N mutant by SPA assay; method in brief: as §2
[20] = system: Human immunodeficiency virus; assay: Antiviral activity against Human immunodeficiency virus harboring reverse transcriptase Y188L mutant assessed as inhibition of viral replication; format: functional, organism-based; method in brief: as §1
[21] = Half life in Beagle dog at 2 mg/kg, po and 0.5 mg/kg, iv; format: ADME, organism-based, Canis lupus familiaris; conditions: in vivo; method in brief: as §3
[22] = system: Human immunodeficiency virus; assay: Antiviral activity against Human immunodeficiency virus expressing wild type reverse transcriptase infected in human MT4 cells by p24 antigen assay in the presence of 50% normal human serum; format: functional; conditions: Human immunodeficiency virus 1, MT4; read-out: CIC95
Method in brief: (§5)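 MT-4 human T-lymphoid cells in RPMI 1640 with either 10% FBS or 50% NHS; CIC95 taken as the concentration inhibiting virus spread/replication by >95%. Geometric mean of at least two determinations, individual values within 2-fold; SEM given when ≥3 determinations.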

[23] = system: Human immunodeficiency virus; assay: Antiviral activity against Human immunodeficiency virus expressing wild type reverse transcriptase infected in human MT4 cells by p24 antigen assay in the presence of 10% FBS; format: functional; conditions: Human immunodeficiency virus 1, MT4; read-out: CIC95; method in brief: as §5
[24] = system: Human immunodeficiency virus; assay: Antiviral activity against Human immunodeficiency virus harboring reverse transcriptase K103N mutant assessed as inhibition of viral replication; format: functional, organism-based; method in brief: as §1
[25] = system: Human immunodeficiency virus; assay: Antiviral activity against Human immunodeficiency virus harboring reverse transcriptase G190A mutant assessed as inhibition of viral replication; format: functional, organism-based; method in brief: as §1
[26] = system: Human immunodeficiency virus; assay: Antiviral activity against Human immunodeficiency virus harboring reverse transcriptase Y181C mutant assessed as inhibition of viral replication; format: functional, organism-based; method in brief: as §1
[27] = system: Human immunodeficiency virus; assay: Antiviral activity against Human immunodeficiency virus expressing reverse transcriptase Y181C mutant infected in human MT4 cells by p24 antigen assay in the presence of 10% FBS; format: functional; conditions: Human immunodeficiency virus 1, MT4; read-out: CIC95
Method in brief: (§6)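 Antiviral spread assay in MT-4 human T-lymphoid cells kept in RPMI 1640 with 10% FBS. Value is the CIC95, the concentration inhibiting virus replication by >95%. Reported as the geometric mean of at least two determinations, all within 2-fold of the mean. Cytotoxicity was checked up to the assay upper limit of 8.3 μM.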

[28] = system: Human immunodeficiency virus; assay: Antiviral activity against Human immunodeficiency virus harboring reverse transcriptase K103N/Y181C/G190A triple mutant assessed as inhibition of viral replication; format: functional, organism-based; method in brief: as §1
[29] = system: Human immunodeficiency virus; assay: Antiviral activity against Human immunodeficiency virus expressing reverse transcriptase K103N mutant infected in human MT4 cells by p24 antigen assay in the presence of 10% FBS; format: functional; conditions: Human immunodeficiency virus 1, MT4; read-out: CIC95; method in brief: as §6
[30] = system: Human immunodeficiency virus; assay: Antiviral activity against Human immunodeficiency virus harboring reverse transcriptase K103N/P225H double mutant assessed as inhibition of viral replication; format: functional, organism-based; method in brief: as §1
[31] = Plasma clearance in Sprague-Dawley rat at 10 mg/kg, po and 2 mg/kg, iv; format: ADME, organism-based; method in brief: as §3
[32] = system: Rattus norvegicus; assay: Dose normalised AUC in Sprague-Dawley rat at 10 mg/kg, po by LC-MS analysis; format: ADME, organism-based; design: dose 10 mg/kg, route oral; conditions: in vivo; method in brief: as §3
[33] = system: Human immunodeficiency virus; assay: Antiviral activity against Human immunodeficiency virus harboring reverse transcriptase V106A/G190A/F227L triple mutant assessed as inhibition of viral replication; format: functional, organism-based; method in brief: as §1
[34] = Inhibition of Human immunodeficiency virus reverse transcriptase by SPA assay

N#Cc1cc(Cl)cc(Oc2c(Cl)ccc3c2cnn3Cc2n[nH]c3nc(N)ccc23)c1
inhibition [1]: Active | Ki [2]: 1.9 nM | clearance [3]: 7.6 mL/min/kg | bioavailability [4]: 32% | half-life [5]: 6.3 h | inhibition [6]: Active | solubility [7]: < 0.1 µg/mL | AUC/dose [8]: 1.33 µM·h | Vd [9]: 2 L/kg | inhibition [10]: Active | Vd [11]: 2.5 L/kg | Activity [12]: Non-toxic | inhibition [13]: Active | inhibition [14]: Active | inhibition [15]: Active | solubility [16]: 40 µg/mL (≈ 88.8 µM) | inhibition [17]: Active | bioavailability [18]: 39% | Ki [19]: 1.7 nM | inhibition [20]: inactive | half-life [21]: 2.8 h | IC95 [22]: 43 nM | IC95 [23]: 4.1 nM | inhibition [24]: Active | inhibition [25]: Active | inhibition [26]: Active | IC95 [27]: 68 nM | inhibition [28]: Active | IC95 [29]: 9.7 nM | inhibition [30]: Active | clearance [31]: 4.7 mL/min/kg | AUC/dose [32]: 3.64 µM·h | inhibition [33]: inactive | Ki [34]: 0.61 nM
